Laboratory results taken from ChEMBL document CHEMBL3232716, “Tailoring cytotoxicity of antimicrobial peptidomimetics with high activity against multidrug-resistant Escherichia coli” (J Med Chem, 2014).
Values after ≈ are worked out from the molar mass of the structure shown. Square brackets hold non-standard residues; d marks the D form. Peptide text beside a SMILES is read from it. hArg = N=C(N)NCCCC[C@H](N)C(=O)O; Nspe = C[C@H](NCC(=O)O)c1ccccc1; Nphe = O=C(O)CNCc1ccccc1

Assays:
HepG2 = assay: Cytotoxicity against human HepG2 cells after 1 hr by MTS/PMS assay; type: cell-based; details: HepG2, 1 h
Procedure, shortened: (§1)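 Monolayers (passage 4–10) grown ~21–25 h to ~90% confluence. Seeding per well: HeLa 8000, HepG2 23 000, NIH 3T3 22 000, IEC-6 16 000, Caco-2 25 000. Cells washed with HBSS/10 mM Hepes pH 7.4 and exposed 1 h at 37 °C, 50 rpm, to compound 0–2000 μM in culture medium. MTS 240 μg/mL/PMS 2.4 μg/mL for 1.5–4 h, A492. Viability referenced to SDS and untreated controls; IC50 from one biological replicate in triplicate.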

Escherichia coli [1] = assay: Antibacterial activity against Escherichia coli ATCC 25922 after 18 hrs by microdilution broth method; type: functional; details: ATCC 25922, 18 h
Procedure, shortened: (§2)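 CLSI broth microdilution. […] Incubated 35 °C in ambient air for 18 h. MIC taken as the lowest concentration with no visible growth versus the compound-free control. Reported as median and range of three independent biological replicates run on separate days.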

Acinetobacter baumannii = assay: Antibacterial activity against multidrug-resistant Acinetobacter baumannii clinical isolate E2-1228625 after 18 hrs by microdilution broth method; type: functional; details: clinical isolate E2-1228625, 18 h
[2] = Cytotoxicity against mouse NIH/3T3 cells after 1 hr by MTS/PMS assay; type: cell-based; details: NIH3T3, 1 h; procedure, shortened: as §1
HeLa = assay: Cytotoxicity against human HeLa cells after 1 hr by MTS/PMS assay; type: cell-based; procedure, shortened: as §1
[3] = Binding affinity to cholesterol containing synthetic POPC/POPG liposomal membrane at 20 uM by circular dichroism analysis; type: physicochemical; details: artificial membrane
Procedure, shortened: (§3)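 CD spectra recorded with 20 μM test compound and 2 mM liposomes in 10 mM Tris buffer, pH 7.5. Liposomes were roughly 100 nm: POPC/POPG 7:3 (bacterial model) or POPC/POPG/cholesterol 5:3:2 (mammalian model). Lipid concentration was standardized by enzymatic phospholipid colorimetric assay.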

Staphylococcus aureus = assay: Antibacterial activity against methicillin-resistant Staphylococcus aureus ATCC 33591 after 18 hrs by microdilution broth method; type: functional; details: ATCC 33591, 18 h; procedure, shortened: as §2
[4] = Binding affinity to synthetic POPC/POPG liposomal membrane at 20 uM by circular dichroism analysis; type: physicochemical; details: artificial membrane; procedure, shortened: as §3
Escherichia coli [5] = assay: Antibacterial activity against NDM-1 producing Escherichia coli clinical isolate 74859898 after 18 hrs by microdilution broth method; type: functional; details: clinical isolate 74859898, 18 h
Escherichia coli [6] = assay: Antibacterial activity against extended-spectrum beta-lactamase producing multidrug-resistant and colistin-susceptible Escherichia coli CTX-M-15 clinical isolate Aar 11 after 18 hrs by microdilution broth method; type: functional; details: CTX-M-15, 18 h
HUVEC = assay: Cytotoxicity against HUVEC after 1 hr by MTS/PMS assay; type: cell-based; details: Homo sapiens
Procedure, shortened: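 HUVEC seeded at 15 000 cells/well on collagen-coated wells (0.6 μg/cm2), passage 4–10, grown to ~90% confluence over 21–25 h. Cells exposed to compound (0–2000 μM) in F-12K medium for 1 h at 37 °C. MTS 240 μg/mL with PMS 9.6 μg/mL in HBSS for 1.5–4 h, then A492. Viability referenced to 0.2% SDS and untreated cells; IC50 reported.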

[7] = Cytotoxicity against rat IEC-6 cells after 1 hr by MTS/PMS assay; type: cell-based; details: IEC-6, 1 h; procedure, shortened: as §1
Enterococcus faecium = assay: Antibacterial activity against vancomycin-resistant Enterococcus faecium ATCC 700221 after 18 hrs by microdilution broth method; details: ATCC 700221, 18 h
Caco-2 = assay: Cytotoxicity against human Caco2 cells after 1 hr by MTS/PMS assay; type: cell-based; details: Caco-2, 1 h; procedure, shortened: as §1

Structure (SMILES)	IC50 (HepG2)	MIC (Escherichia coli [1])	MIC (Acinetobacter baumannii)	IC50 [2]	IC50 (HeLa)	Activity [3]	MIC (Staphylococcus aureus)	Activity [4]	MIC (Escherichia coli [5])	MIC (Escherichia coli [6])	IC50 (HUVEC)	IC50 [7]	MIC (Enterococcus faecium)	IC50 (Caco-2)
CC(=O)N[C@@H](CCCCNC(=N)N)C(=O)N(CCC(=O)N[C@@H](CCCCN)C(=O)N(CCC(=O)N[C@@H](CCCCNC(=N)N)C(=O)N(CCC(=O)N[C@@H](CCCCN)C(=O)N(CCC(=O)N[C@@H](CCCCNC(=N)N)C(=O)N(CCC(N)=O)Cc1ccccc1)Cc1ccccc1)Cc1ccccc1)Cc1ccccc1)Cc1ccccc1	943 µM	8 µM (≈ 13.1 µg/mL)	128 µM (≈ 209 µg/mL)	745 µM	508 µM	Not Active	64 µM (≈ 104 µg/mL)	Not Active	8 µM (≈ 13.1 µg/mL)	16 µM (≈ 26.1 µg/mL)	> 1000 µM	> 1000 µM	128 µM (≈ 209 µg/mL)	> 1000 µM
CC(=O)N[C@@H](CCCCN)C(=O)N(CC(=O)N[C@@H](CCCCNC(=N)N)C(=O)N(CC(=O)N[C@@H](CCCCN)C(=O)N(CC(=O)N[C@@H](CCCCNC(=N)N)C(=O)N(CC(=O)N[C@@H](CCCCN)C(=O)N(CC(=O)N[C@@H](CCCCNC(=N)N)C(=O)N(CC(=O)N[C@@H](CCCCN)C(=O)N(CC(N)=O)[C@@H](C)c1ccccc1)[C@@H](C)c1ccccc1)[C@@H](C)c1ccccc1)[C@@H](C)c1ccccc1)[C@@H](C)c1ccccc1)[C@@H](C)c1ccccc1)[C@@H](C)c1ccccc1 (Ac-K[Nspe][hArg][Nspe]K[Nspe][hArg][Nspe]K[Nspe][hArg][Nspe]K[Nspe]-NH2)	35 µM	1 µM (≈ 2.21 µg/mL)	1 µM (≈ 2.21 µg/mL)	67 µM	21 µM	Not Active	16 µM (≈ 35.4 µg/mL)	Not Active	1 µM (≈ 2.21 µg/mL)	2 µM (≈ 4.42 µg/mL)	145 µM	30 µM	4 µM (≈ 8.84 µg/mL)	182 µM
CC(=O)N[C@@H](CCCCNC(=N)N)C(=O)N(CC(=O)N[C@@H](CCCCN)C(=O)N(CC(=O)N[C@@H](CCCCNC(=N)N)C(=O)N(CC(=O)N[C@@H](CCCCN)C(=O)N(CC(=O)N[C@@H](CCCCNC(=N)N)C(=O)N(CC(N)=O)[C@@H](C)c1ccccc1)[C@@H](C)c1ccccc1)[C@@H](C)c1ccccc1)[C@@H](C)c1ccccc1)[C@@H](C)c1ccccc1 (Ac-[hArg][Nspe]K[Nspe][hArg][Nspe]K[Nspe][hArg][Nspe]-NH2)	141 µM	8 µM (≈ 13.1 µg/mL)	16 µM (≈ 26.1 µg/mL)	210 µM	165 µM	Not Active	32 µM (≈ 52.2 µg/mL)	Not Active	8 µM (≈ 13.1 µg/mL)	8 µM (≈ 13.1 µg/mL)	398 µM	146 µM	8 µM (≈ 13.1 µg/mL)	583 µM
CC(=O)N[C@@H](CCCCN)C(=O)N(CCC(=O)N[C@@H](CCCCNC(=N)N)C(=O)N(CCC(=O)N[C@@H](CCCCN)C(=O)N(CCC(=O)N[C@@H](CCCCNC(=N)N)C(=O)N(CCC(=O)N[C@@H](CCCCN)C(=O)N(CCC(=O)N[C@@H](CCCCNC(=N)N)C(=O)N(CCC(N)=O)[C@@H](C)c1ccccc1)[C@@H](C)c1ccccc1)[C@@H](C)c1ccccc1)[C@@H](C)c1ccccc1)[C@@H](C)c1ccccc1)[C@@H](C)c1ccccc1	100 µM	2 µM (≈ 4.01 µg/mL)	8 µM (≈ 16 µg/mL)	135 µM	39 µM	Not Active	16 µM (≈ 32.1 µg/mL)	Not Active	2 µM (≈ 4.01 µg/mL)	4 µM (≈ 8.02 µg/mL)	497 µM	147 µM	16 µM (≈ 32.1 µg/mL)	330 µM
CC(=O)N[C@@H](CCCCN)C(=O)N(CCC(=O)N[C@@H](CCCCNC(=N)N)C(=O)N(CCC(=O)N[C@@H](CCCCN)C(=O)N(CCC(=O)N[C@@H](CCCCNC(=N)N)C(=O)N(CCC(=O)N[C@@H](CCCCN)C(=O)N(CCC(=O)N[C@@H](CCCCNC(=N)N)C(=O)N(CCC(=O)N[C@@H](CCCCN)C(=O)N(CCC(N)=O)[C@@H](C)c1ccccc1)[C@@H](C)c1ccccc1)[C@@H](C)c1ccccc1)[C@@H](C)c1ccccc1)[C@@H](C)c1ccccc1)[C@@H](C)c1ccccc1)[C@@H](C)c1ccccc1	48 µM	2 µM (≈ 4.62 µg/mL)	2 µM (≈ 4.62 µg/mL)	89 µM	26 µM	Not Active	8 µM (≈ 18.5 µg/mL)	Not Active	2 µM (≈ 4.62 µg/mL)	2 µM (≈ 4.62 µg/mL)	236 µM	80 µM	4 µM (≈ 9.24 µg/mL)	197 µM
CC(=O)N[C@@H](CCCCN)C(=O)N(CCC(=O)N[C@@H](CCCCNC(=N)N)C(=O)N(CCC(=O)N[C@@H](CCCCN)C(=O)N(CCC(=O)N[C@@H](CCCCNC(=N)N)C(=O)N(CCC(=O)N[C@@H](CCCCN)C(=O)N(CCC(=O)N[C@@H](CCCCNC(=N)N)C(=O)N(CCC(N)=O)Cc1ccccc1)Cc1ccccc1)Cc1ccccc1)Cc1ccccc1)Cc1ccccc1)Cc1ccccc1	321 µM	1 µM (≈ 1.92 µg/mL)	16 µM (≈ 30.7 µg/mL)	362 µM	228 µM	Not Active	32 µM (≈ 61.5 µg/mL)	Not Active	1 µM (≈ 1.92 µg/mL)	1 µM (≈ 1.92 µg/mL)	> 1000 µM	457 µM	32 µM (≈ 61.5 µg/mL)	> 1000 µM
CC(=O)N[C@@H](CCCCN)C(=O)N(CC(=O)N[C@@H](CCCCNC(=N)N)C(=O)N(CC(=O)N[C@@H](CCCCN)C(=O)N(CC(=O)N[C@@H](CCCCNC(=N)N)C(=O)N(CC(=O)N[C@@H](CCCCN)C(=O)N(CC(=O)N[C@@H](CCCCNC(=N)N)C(=O)N(CC(N)=O)[C@@H](C)c1ccccc1)[C@@H](C)c1ccccc1)[C@@H](C)c1ccccc1)[C@@H](C)c1ccccc1)[C@@H](C)c1ccccc1)[C@@H](C)c1ccccc1 (Ac-K[Nspe][hArg][Nspe]K[Nspe][hArg][Nspe]K[Nspe][hArg][Nspe]-NH2)	77 µM	2 µM (≈ 3.84 µg/mL)	2 µM (≈ 3.84 µg/mL)	121 µM	52 µM	Not Active	16 µM (≈ 30.7 µg/mL)	Not Active	2 µM (≈ 3.84 µg/mL)	4 µM (≈ 7.69 µg/mL)	351 µM	67 µM	2 µM (≈ 3.84 µg/mL)	376 µM
CC(=O)N[C@@H](CCCCNC(=N)N)C(=O)N(CC(=O)N[C@@H](CCCCN)C(=O)N(CC(=O)N[C@@H](CCCCNC(=N)N)C(=O)N(CC(=O)N[C@@H](CCCCN)C(=O)N(CC(=O)N[C@@H](CCCCNC(=N)N)C(=O)N(CC(N)=O)Cc1ccccc1)Cc1ccccc1)Cc1ccccc1)Cc1ccccc1)Cc1ccccc1 (Ac-[hArg][Nphe]K[Nphe][hArg][Nphe]K[Nphe][hArg][Nphe]-NH2)	980 µM	8 µM (≈ 12.5 µg/mL)	> 128 µM	> 1000 µM	506 µM	Not Active	128 µM (≈ 200 µg/mL)	Not Active	8 µM (≈ 12.5 µg/mL)	16 µM (≈ 25 µg/mL)	> 1000 µM	972 µM	128 µM (≈ 200 µg/mL)	> 1000 µM
